The values below come from ChEMBL document CHEMBL4196102, “Yeast Chemogenomic Profiling Reveals Iron Chelation To Be the Principle Cell Inhibitory Mode of Action of Gossypol” (J Med Chem, 2018).

Type in all cases: functional, organism-based
Assay [1] deals with Saccharomyces cerevisiae. Nature of the assay: Growth inhibition of Saccharomyces cerevisiae harboring FTR1 deletion mutant at 400 uM measured for 11 hrs by HOP assay. In short, it runs like this: (§1)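 Pooled homozygous (HOP) or heterozygous (HIP) deletion collections were profiled at 400 µM in two independent experiments, with strain sensitivity read from barcode abundance. Hits were retested as individual log-phase strains in YPD with serial compound dilutions, start OD600 0.01 and 2% DMSO. OD600 was read at 11 h and fitted by logistic regression against HO/YDL227C as wild-type reference.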

Assay [2] relates to Saccharomyces cerevisiae. Nature of the assay: Growth inhibition of Saccharomyces cerevisiae harboring FET3 deletion mutant at 400 uM measured for 11 hrs by HOP assay. In short, it runs like this:
as §1

For assay [3], the system named is Saccharomyces cerevisiae. Nature of the assay: Growth inhibition of Saccharomyces cerevisiae harboring CCC2 deletion mutant at 400 uM measured for 11 hrs by HOP assay. In short, it runs like this: as §1
Assay [4] deals with Saccharomyces cerevisiae. Nature of the assay: Growth inhibition of Saccharomyces cerevisiae harboring GEF1 deletion mutant at 400 uM measured for 11 hrs by HOP assay. In short, it runs like this:
as §1

For assay [5], the system named is Saccharomyces cerevisiae. Nature of the assay: Growth inhibition of wild type Saccharomyces cerevisiae BY4743 at 500 uM measured for 15 hrs in presence of Fe2+.
Assay [6] relates to Saccharomyces cerevisiae. Nature of the assay: Growth inhibition of Saccharomyces cerevisiae harboring GRX6 deletion mutant at 400 uM measured for 11 hrs by HOP assay. In short, it runs like this:
as §1

Assay [7] relates to Saccharomyces cerevisiae. Nature of the assay: Growth inhibition of Saccharomyces cerevisiae harboring PIB2 deletion mutant at 400 uM measured for 11 hrs by HIP assay. In short, it runs like this:
as §1

Assay [8] relates to Saccharomyces cerevisiae. Nature of the assay: Growth inhibition of wild type Saccharomyces cerevisiae BY4743 at 100 uM measured for 15 hrs in presence of Fe2+.

Active and inactive are the calls of the source. No cut-off for these calls is given here.

In the case of `Cc1cc2c(C(C)C)c(O)c(O)c(C=O)c2c(O)c1-c1c(C)cc2c(C(C)C)c(O)c(O)c(C=O)c2c1O`, the “growth inhibition (GI)” value in assay [1], in assay [2], in assay [3], in assay [4] and in assay [6] was “Active” throughout. Further, the “growth inhibition (GI)” value in assay [5] and in assay [7] was “inactive” in each case.
Take `O=C(O)c1ccc(-n2nc(-c3ccccc3O)nc2-c2ccccc2O)cc1`: in assay [2], the “growth inhibition (GI)” value is “Active”. The “growth inhibition (GI)” value in assay [4] and in assay [8] was “inactive” throughout.
